Measurements taken from ChEMBL document CHEMBL5058577, “EUbOPEN Chemogenomics Library 2 (Multiplex)” (2022).

Test system: U2OS
Assay: Multiplex assay against U2OS
Assay type: toxicity, cell-based
Conditions: human
Method in brief: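 Tubulin, mitochondrial-mass and membrane-permeability phenotypes are per cents of healthy-nucleus cells. Cells were gated by CellPathfinder machine learning into Hoechst high-intensity objects or normal cells, normal cells into healthy, pyknosed or fragmented nuclei, and pyknosed cells into mitotic or apoptotic. Before that, live cells stained at seeding with Hoechst33342, BioTracker Green Microtubule Cytoskeleton Dye, MitoTracker Red and Annexin V Alexa Fluor 680 were imaged on a CQ1 microscope at 37°C and 5% CO2 after compound addition.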

[1] = 12 h, 1 µM, compound concentration 1 uM, replicate 1
[2] = 12 h, 1 µM, compound concentration 1 uM, replicate 2
[3] = 12 h, 10 µM, compound concentration 10 uM, replicate 1
[4] = 12 h, 10 µM, compound concentration 10 uM, replicate 2
[5] = 24 h, 1 µM, compound concentration 1 uM, replicate 1
[6] = 24 h, 1 µM, compound concentration 1 uM, replicate 2
[7] = 24 h, 10 µM, compound concentration 10 uM, replicate 1
[8] = 24 h, 10 µM, compound concentration 10 uM, replicate 2
[9] = 48 h, 1 µM, compound concentration 1 uM, replicate 1
[10] = 48 h, 1 µM, compound concentration 1 uM, replicate 2
[11] = 48 h, 10 µM, compound concentration 10 uM, replicate 1
[12] = 48 h, 10 µM, compound concentration 10 uM, replicate 2

## O=c1ccc2ccc(OCCCCN3CCN(c4cccc5sccc45)CC3)cc2[nH]1 [BREXPIPRAZOLE]
[1]
  Population Apoptotic (%): 73%
  Population Fragmented Nuclei (%): 23%
  Population Healthy Nuclei (%): 62%
  Population Hoechst High Intensity Objects (%): 6%
  Population Membrane Permeable-Phenotype (%): 40%
  Population Mitochondria Different-Phenotype (%): 19%
  Population Mitotic Cells (%): 26%
  Population Normal (%): 93%
  Population Pyknosed Nuclei (%): 13%
  Population Tubulin-Different-Phenotype (%): 36%
  Total Cell Count: 178
[2]
  Population Apoptotic (%): 55%
  Population Fragmented Nuclei (%): 16%
  Population Healthy Nuclei (%): 69%
  Population Hoechst High Intensity Objects (%): 2%
  Population Membrane Permeable-Phenotype (%): 32%
  Population Mitochondria Different-Phenotype (%): 24%
  Population Mitotic Cells (%): 44%
  Population Normal (%): 97%
  Population Pyknosed Nuclei (%): 14%
  Population Tubulin-Different-Phenotype (%): 30%
  Total Cell Count: 126
[3]
  Population Apoptotic (%): 86%
  Population Fragmented Nuclei (%): 31%
  Population Healthy Nuclei (%): 27%
  Population Hoechst High Intensity Objects (%): 6%
  Population Membrane Permeable-Phenotype (%): 57%
  Population Mitochondria Different-Phenotype (%): 82%
  Population Mitotic Cells (%): 13%
  Population Normal (%): 93%
  Population Pyknosed Nuclei (%): 41%
  Population Tubulin-Different-Phenotype (%): 83%
  Total Cell Count: 220
[4]
  Population Apoptotic (%): 82%
  Population Fragmented Nuclei (%): 21%
  Population Healthy Nuclei (%): 43%
  Population Hoechst High Intensity Objects (%): 9%
  Population Membrane Permeable-Phenotype (%): 53%
  Population Mitochondria Different-Phenotype (%): 90%
  Population Mitotic Cells (%): 17%
  Population Normal (%): 90%
  Population Pyknosed Nuclei (%): 35%
  Population Tubulin-Different-Phenotype (%): 95%
  Total Cell Count: 109
[5]
  Population Apoptotic (%): 68%
  Population Fragmented Nuclei (%): 26%
  Population Healthy Nuclei (%): 55%
  Population Hoechst High Intensity Objects (%): 3%
  Population Membrane Permeable-Phenotype (%): 19%
  Population Mitochondria Different-Phenotype (%): 22%
  Population Mitotic Cells (%): 31%
  Population Normal (%): 96%
  Population Pyknosed Nuclei (%): 18%
  Population Tubulin-Different-Phenotype (%): 18%
  Total Cell Count: 181
[6]
  Population Apoptotic (%): 66%
  Population Fragmented Nuclei (%): 12%
  Population Healthy Nuclei (%): 67%
  Population Membrane Permeable-Phenotype (%): 22%
  Population Mitochondria Different-Phenotype (%): 28%
  Population Mitotic Cells (%): 33%
  Population Pyknosed Nuclei (%): 19%
  Population Tubulin-Different-Phenotype (%): 16%
  Total Cell Count: 128
[7]
  Population Apoptotic (%): 93%
  Population Fragmented Nuclei (%): 30%
  Population Healthy Nuclei (%): 25%
  Population Hoechst High Intensity Objects (%): 13%
  Population Membrane Permeable-Phenotype (%): 47%
  Population Mitochondria Different-Phenotype (%): 67%
  Population Mitotic Cells (%): 6%
  Population Normal (%): 86%
  Population Pyknosed Nuclei (%): 44%
  Population Tubulin-Different-Phenotype (%): 76%
  Total Cell Count: 213
[8]
  Population Apoptotic (%): 91%
  Population Fragmented Nuclei (%): 19%
  Population Healthy Nuclei (%): 26%
  Population Hoechst High Intensity Objects (%): 22%
  Population Membrane Permeable-Phenotype (%): 56%
  Population Mitochondria Different-Phenotype (%): 86%
  Population Mitotic Cells (%): 8%
  Population Normal (%): 77%
  Population Pyknosed Nuclei (%): 54%
  Population Tubulin-Different-Phenotype (%): 91%
  Total Cell Count: 112
[9]
  Population Apoptotic (%): 64%
  Population Fragmented Nuclei (%): 21%
  Population Healthy Nuclei (%): 61%
  Population Hoechst High Intensity Objects (%): 4%
  Population Membrane Permeable-Phenotype (%): 9%
  Population Mitochondria Different-Phenotype (%): 12%
  Population Mitotic Cells (%): 35%
  Population Normal (%): 95%
  Population Pyknosed Nuclei (%): 16%
  Population Tubulin-Different-Phenotype (%): 8%
  Total Cell Count: 240
[10]
  Population Apoptotic (%): 73%
  Population Fragmented Nuclei (%): 22%
  Population Healthy Nuclei (%): 56%
  Population Hoechst High Intensity Objects (%): 2%
  Population Membrane Permeable-Phenotype (%): 34%
  Population Mitochondria Different-Phenotype (%): 31%
  Population Mitotic Cells (%): 26%
  Population Normal (%): 97%
  Population Pyknosed Nuclei (%): 21%
  Population Tubulin-Different-Phenotype (%): 18%
  Total Cell Count: 161
[11]
  Population Apoptotic (%): 96%
  Population Fragmented Nuclei (%): 45%
  Population Healthy Nuclei (%): 12%
  Population Hoechst High Intensity Objects (%): 26%
  Population Membrane Permeable-Phenotype (%): 45%
  Population Mitochondria Different-Phenotype (%): 30%
  Population Mitotic Cells (%): 3%
  Population Normal (%): 73%
  Population Pyknosed Nuclei (%): 41%
  Population Tubulin-Different-Phenotype (%): 40%
  Total Cell Count: 215
[12]
  Population Apoptotic (%): 100%
  Population Fragmented Nuclei (%): 29%
  Population Healthy Nuclei (%): 14%
  Population Hoechst High Intensity Objects (%): 32%
  Population Membrane Permeable-Phenotype (%): 70%
  Population Mitochondria Different-Phenotype (%): 90%
  Population Mitotic Cells (%): 0%
  Population Normal (%): 67%
  Population Pyknosed Nuclei (%): 56%
  Population Tubulin-Different-Phenotype (%): 90%
  Total Cell Count: 105
